Assay results published in ChEMBL document CHEMBL5724801, “EUbOPEN Chemogenomics Library - Multiplex” (2024).
Values joined by “and” are separate entries in the source; they are usually repeats but may differ in a detail not shown here. Equal values may be shown once.

System: U2OS
Assay: Multiplex assay against U2OS
Format: toxicity, cell-based
Conditions: human
Method in brief: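 Live cells carried four stains from seeding: Hoechst33342, BioTracker Green Microtubule Cytoskeleton Dye, MitoTracker Red and Annexin V Alexa Fluor 680. They were imaged on a CQ1 microscope at 37°C and 5% CO2 after compound addition. Using CellPathfinder machine-learning gating, cells were split into Hoechst high-intensity objects or normal cells, normal cells into healthy, pyknosed or fragmented nuclei, and pyknosed cells into mitotic or apoptotic; tubulin, mitochondrial-mass and membrane-permeability phenotypes are per cents of healthy-nucleus cells.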

[1] = 12 h, 1 µM, compound concentration 1 uM
[2] = 12 h, 10 µM, compound concentration 10 uM
[3] = 24 h, 1 µM, compound concentration 1 uM
[4] = 24 h, 10 µM, compound concentration 10 uM
[5] = 48 h, 1 µM, compound concentration 1 uM
[6] = 48 h, 10 µM, compound concentration 10 uM

With `Cc1cc(C(C#N)c2ccc(Cl)cc2)c(Cl)cc1NC(=O)c1cc(I)cc(I)c1O` (stereo not drawn) [CLOSANTEL] the “Population Apoptotic (%)” value [1] was 40% and 50%, the “Population Fragmented Nuclei (%)” value [1] was 1.13% and 2.08% and the “Population Healthy Nuclei (%)” value [1] was 90.4% and 86.81%. The “Population Hoechst High Intensity Objects (%)” value [1] was 0.19% and 0%, the “Population Membrane Permeable-Phenotype (%)” value [1] was 0.62% and 4.8% and the “Population Mitochondria Different-Phenotype (%)” value [1] was 0.42% and 3.2%. For the same molecule, the “Population Mitotic Cells (%)” value [1] was 60% and 50%, the “Population Normal (%)” value [1] was 99.81% and 100% and the “Population Pyknosed Nuclei (%)” value [1] was 8.47% and 11.11%. For the same molecule, the “Population Tubulin-Different-Phenotype (%)” value [1] was 1.46% and 0.8%, the “Population Apoptotic (%)” value [2] was 37.5% and 50% and the “Population Fragmented Nuclei (%)” value [2] was 1.14% and 4.88%. The “Population Healthy Nuclei (%)” value [2] was 93.39% and 81.71%, the “Population Hoechst High Intensity Objects (%)” value [2] was 0% and the “Population Membrane Permeable-Phenotype (%)” value [2] was 0.98% and 2.99%. For the same molecule, the “Population Mitochondria Different-Phenotype (%)” value [2] was 0.49% and 8.96%, the “Population Mitotic Cells (%)” value [2] was 62.5% and 50% and the “Population Normal (%)” value [2] was 100%. The “Population Pyknosed Nuclei (%)” value [2] was 5.47% and 13.41%, the “Population Tubulin-Different-Phenotype (%)” value [2] was 0.73% and 2.24% and the “Total Cell Count” value [2] was 439 and 164. The “Population Apoptotic (%)” value [3] was 40% and 43.75%, the “Population Fragmented Nuclei (%)” value [3] was 1.65% and 4.19% and the “Population Healthy Nuclei (%)” value [3] was 90.1% and 86.23%. The “Population Hoechst High Intensity Objects (%)” value [3] was 0%, the “Population Membrane Permeable-Phenotype (%)” value [3] was 0.61% and 5.56% and the “Population Mitochondria Different-Phenotype (%)” value [3] was 0.46% and 6.25%. For the same molecule, the “Population Mitotic Cells (%)” value [3] was 60% and 56.25%, the “Population Normal (%)” value [3] was 100% and the “Population Pyknosed Nuclei (%)” value [3] was 8.25% and 9.58%. The “Population Tubulin-Different-Phenotype (%)” value [3] was 0.46% and 1.39%, the “Population Apoptotic (%)” value [4] was 33.33% and 40% and the “Population Fragmented Nuclei (%)” value [4] was 1.76% and 4.91%. For the same molecule, the “Population Healthy Nuclei (%)” value [4] was 88.75% and 83.93%, the “Population Hoechst High Intensity Objects (%)” value [4] was 0% and the “Population Membrane Permeable-Phenotype (%)” value [4] was 0% and 2.66%. For the same molecule, the “Population Mitochondria Different-Phenotype (%)” value [4] was 0% and 4.26%, the “Population Mitotic Cells (%)” value [4] was 66.67% and 60% and the “Population Normal (%)” value [4] was 100%. For the same molecule, the “Population Pyknosed Nuclei (%)” value [4] was 9.49% and 11.16%, the “Population Tubulin-Different-Phenotype (%)” value [4] was 0.4% and 1.06% and the “Total Cell Count” value [4] was 569 and 224. The “Population Apoptotic (%)” value [5] was 45.67% and 45.95%, the “Population Fragmented Nuclei (%)” value [5] was 3.15% and 4.35% and the “Population Healthy Nuclei (%)” value [5] was 87.31% and 83.28%. For the same molecule, the “Population Hoechst High Intensity Objects (%)” value [5] was 0%, the “Population Membrane Permeable-Phenotype (%)” value [5] was 0.6% and 2.01% and the “Population Mitochondria Different-Phenotype (%)” value [5] was 0% and 6.02%. The “Population Mitotic Cells (%)” value [5] was 54.33% and 54.05%, the “Population Normal (%)” value [5] was 100% and the “Population Pyknosed Nuclei (%)” value [5] was 9.53% and 12.37%. The “Population Tubulin-Different-Phenotype (%)” value [5] was 0.77% and 0%, the “Population Apoptotic (%)” value [6] was 36.05% and 34.09% and the “Population Fragmented Nuclei (%)” value [6] was 2.74% and 3.02%. For the same molecule, the “Population Healthy Nuclei (%)” value [6] was 89.14% and 85.93%, the “Population Hoechst High Intensity Objects (%)” value [6] was 0.09% and 0% and the “Population Membrane Permeable-Phenotype (%)” value [6] was 0.42% and 1.17%. For the same molecule, the “Population Mitochondria Different-Phenotype (%)” value [6] was 0.11% and 4.97%, the “Population Mitotic Cells (%)” value [6] was 63.95% and 65.91% and the “Population Normal (%)” value [6] was 99.91% and 100%. The “Population Pyknosed Nuclei (%)” value [6] was 8.12% and 11.06%, the “Population Tubulin-Different-Phenotype (%)” value [6] was 0.32% and 0.88% and the “Total Cell Count” value [6] was 1060 and 398.

In the case of `CC1(COc2ccc3c(c2)ncn3-c2ccc3cccc(N4CCC(N)CC4)c3n2)COC1` [CRENOLANIB], the “Population Apoptotic (%)” value [1] is reported as 58% and 25%, the “Population Fragmented Nuclei (%)” value [1] is reported as 36% and 28% and the “Population Healthy Nuclei (%)” value [1] is reported as 50% and 60%. The “Population Hoechst High Intensity Objects (%)” value [1] was 9% and 13%, the “Population Membrane Permeable-Phenotype (%)” value [1] was 87% and 82% and the “Population Mitochondria Different-Phenotype (%)” value [1] was 51% and 73%. The “Population Mitotic Cells (%)” value [1] was 41% and 75%, the “Population Normal (%)” value [1] was 90% and 86% and the “Population Pyknosed Nuclei (%)” value [1] was 13% and 10%. For the same molecule, the “Population Tubulin-Different-Phenotype (%)” value [1] was 92% and 88%, the “Total Cell Count” value [1] was 143 and 86 and the “Population Apoptotic (%)” value [2] was 81% and 92%. The “Population Fragmented Nuclei (%)” value [2] was 43% and 37%, the “Population Healthy Nuclei (%)” value [2] was 11% and 21% and the “Population Hoechst High Intensity Objects (%)” value [2] was 21% and 24%. The “Population Membrane Permeable-Phenotype (%)” value [2] was 76% and 47%, the “Population Mitochondria Different-Phenotype (%)” value [2] was 80% and 76% and the “Population Mitotic Cells (%)” value [2] was 18% and 7%. The “Population Normal (%)” value [2] was 78% and 75%, the “Population Pyknosed Nuclei (%)” value [2] was 44% and 41% and the “Population Tubulin-Different-Phenotype (%)” value [2] was 88% and 85%. For the same molecule, the “Total Cell Count” value [2] was 274, the “Population Apoptotic (%)” value [3] was 71% and 54% and the “Population Fragmented Nuclei (%)” value [3] was 39% and 25%. For the same molecule, the “Population Healthy Nuclei (%)” value [3] was 45% and 62%, the “Population Hoechst High Intensity Objects (%)” value [3] was 9% and 10% and the “Population Membrane Permeable-Phenotype (%)” value [3] was 71% and 67%. The “Population Mitochondria Different-Phenotype (%)” value [3] was 62% and 67%, the “Population Mitotic Cells (%)” value [3] was 28% and 45% and the “Population Normal (%)” value [3] was 90% and 89%. The “Population Pyknosed Nuclei (%)” value [3] was 14% and 12%, the “Population Tubulin-Different-Phenotype (%)” value [3] was 87% and 72% and the “Total Cell Count” value [3] was 156 and 98. The “Population Apoptotic (%)” value [4] was 93% and 100%, the “Population Fragmented Nuclei (%)” value [4] was 46% and 53% and the “Population Healthy Nuclei (%)” value [4] was 8% and 11%. The “Population Hoechst High Intensity Objects (%)” value [4] was 37% and 36%, the “Population Membrane Permeable-Phenotype (%)” value [4] was 42% and 44% and the “Population Mitochondria Different-Phenotype (%)” value [4] was 50% and 77%. The “Population Mitotic Cells (%)” value [4] was 6% and 0%, the “Population Normal (%)” value [4] was 62% and 63% and the “Population Pyknosed Nuclei (%)” value [4] was 45% and 34%. For the same molecule, the “Population Tubulin-Different-Phenotype (%)” value [4] was 50% and 77%, the “Total Cell Count” value [4] was 254 and the “Population Apoptotic (%)” value [5] was 88% and 62%. For the same molecule, the “Population Fragmented Nuclei (%)” value [5] was 41% and 37%, the “Population Healthy Nuclei (%)” value [5] was 43% and 48% and the “Population Hoechst High Intensity Objects (%)” value [5] was 8% and 4%. The “Population Membrane Permeable-Phenotype (%)” value [5] was 35% and 53%, the “Population Mitochondria Different-Phenotype (%)” value [5] was 40% and 37% and the “Population Normal (%)” value [5] was 91% and 95%. The “Population Pyknosed Nuclei (%)” value [5] was 14% and 13%, the “Population Tubulin-Different-Phenotype (%)” value [5] was 44% and 51% and the “Total Cell Count” value [5] was 186. For the same molecule, the “Population Apoptotic (%)” value [6] was 100%, the “Population Fragmented Nuclei (%)” value [6] was 51% and 57% and the “Population Healthy Nuclei (%)” value [6] was 11% and 13%. The “Population Hoechst High Intensity Objects (%)” value [6] was 42% and 29%, the “Population Membrane Permeable-Phenotype (%)” value [6] was 43% and 50% and the “Population Mitochondria Different-Phenotype (%)” value [6] was 37% and 35%. The “Population Mitotic Cells (%)” value [6] was 0%, the “Population Normal (%)” value [6] was 58% and 70% and the “Population Pyknosed Nuclei (%)” value [6] was 37% and 28%. For the same molecule, the “Population Tubulin-Different-Phenotype (%)” value [6] was 56% and 28% and the “Total Cell Count” value [6] was 250 and 144.
